# Bioassay records deposited in PubChem by Broad Institute.
# INS-1E GSIS act – GLuc luminescence reporter in INS-1E cells, primary screen for activators of glucose-dependent secretion of insulin; INS-1E GLuc reporter insulin secretion, 2-3 h; activation, % at 16.6 µM; hit rate 0.61% among 370,000;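 active means lowest replicate activation of at least 40%, so every replicate reaches that level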;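 further: 0% = median of neutral control wells and 100% = median of IBMX positive control wells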
# Env fusion inh – inhibitors of HIV-1 Env-driven cell-cell fusion, primary screen, HeLa-JRFL effector, CEM21 target cells, luciferase; inhibition, % at 12.3 µM; hit rate 1.1% among 360,000;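 active means mean replicate inhibition score of at least 50 and every replicate individually at or above 50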;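 further: 0% = plate neutral controls and 100% = maraviroc near 300 nM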
# GSK3A inh – blockers of GSK3A enzyme activity – biochemical, luminescence, cell-free homogeneous, HTS, primary screen; hit rate 0.1% among 320,000; GSK-3 alpha kinase, ADP-Glo luminescence, 60 min; inhibition, % at 10 µM; Glycogen synthase kinase-3 alpha (Homo sapiens), P49840;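 active means more than half of replicates show inhibition above 20%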;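 further: GST-tagged GSK-3 alpha with peptide substrate and 25 µM ATP; 0% = DMSO neutral wells and 100% = GW8510 positive control wells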
# Target sequence (P49840 whole entry, looked up): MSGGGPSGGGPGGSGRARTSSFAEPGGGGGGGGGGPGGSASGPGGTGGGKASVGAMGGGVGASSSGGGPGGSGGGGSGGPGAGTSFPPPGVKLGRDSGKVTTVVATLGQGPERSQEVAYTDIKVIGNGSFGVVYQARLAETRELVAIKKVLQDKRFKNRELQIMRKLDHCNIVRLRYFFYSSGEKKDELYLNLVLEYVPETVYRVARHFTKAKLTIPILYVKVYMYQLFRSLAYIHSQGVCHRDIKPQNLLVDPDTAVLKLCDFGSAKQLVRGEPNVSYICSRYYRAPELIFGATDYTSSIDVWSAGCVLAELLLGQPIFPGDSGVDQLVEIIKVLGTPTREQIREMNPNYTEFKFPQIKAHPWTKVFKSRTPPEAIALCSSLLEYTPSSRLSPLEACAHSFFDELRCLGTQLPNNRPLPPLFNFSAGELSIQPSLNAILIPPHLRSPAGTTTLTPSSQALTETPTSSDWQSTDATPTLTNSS
# CDK5 p35 inh – inhibitors of human CDK5/p35 kinase, primary screen, biochemical, single concentration; inhibition, % at 10 µM; Cyclin-dependent kinase 5 (Homo sapiens) + Cyclin-dependent kinase 5 activator 1 (Homo …; Recombinant CDK5/p35, ADP-Glo luminescence, 60 min; hit rate 0.01% among 330,000; AID 488839, 2010;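 active means highest replicate inhibition of at least 50% and at least 75% of replicates reaching 50%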;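 further: plate controls were DMSO neutral control for no effect and GW8510 at 10 µM for full effect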
# GSK3B inh – human GSK3beta kinase inhibitors, primary screen, biochemical, cell-free homogeneous, HTS | AID 2097, 2009 | activity score (negative = inhibition), % at 10 µM | Glycogen synthase kinase-3 beta (Homo sapiens), P49841 | hit rate 0.038% among 300,000 | GST-GSK3beta kinase, ADP-Glo luminescence, 60 min; stronger effect = lower value;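 active means more than half of replicate wells score below -50%, meaning over 50% inhibition versus plate controls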;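 further: 0% = median DMSO wells and -100% = median GW8510 positive control wells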
#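 test system = GST-tagged human GSK3beta kinase, cell-free | reagent = 25 µM ATP with peptide substrate | dosing = one dose of 10 µM per compound | schedule = 60 min reaction, RT | detection = luminescent ADP-Glo measurement of ADP formed | control set = DMSO neutral wells and GW8510 at 20 µM as positive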
# STK33 inh – inhibitors of purified STK33 kinase, primary screen, biochemical, ADP-Glo luminescence, homogeneous, cell-free; Serine/threonine-protein kinase 33 (Homo sapiens), Q9BYT3; MBP phosphorylation; inhibition, % at 10 µM; hit rate 0.073% among 320,000; AID 2661, 2010;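 active means inhibition at or above 25%, using the most active replicate where run in duplicate; inactive means inhibition below 25%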
# Active calls of the source: *; / = not tested or not shown; + = active, no number; [ ] = another dose, or the depositor's remark. Shown are actives, neighbours in structure and some others; about 1.4% of the full set was active somewhere.
SMILES,INS-1E GSIS act,Env fusion inh,GSK3A inh,CDK5 p35 inh,GSK3B inh,STK33 inh
COc1ccc2c(c1)/C(=C/c1cnc[nH]1)C(=O)N2,35.2,-112.9,81.0*,+,-89.0*,58.1*
CC(=O)[C@H]1CCC2C3CC[C@H]4C[C@@H](O)CC[C@]4(C)C3CC[C@@]21C (stereo partly drawn),18.4,-0.5,-3.5,-5.8,/,0.0
O=C(O)[C@H]1[C@H](CO)[C@H]2Cn3c(ccc(-c4cccnc4)c3=O)[C@@H]1N2S(=O)(=O)c1ccccc1F,11.3,/,/,/,/,/
O=C(O)[C@H]1[C@H](CO)[C@H]2Cn3c(ccc(-c4ccncc4)c3=O)[C@@H]1N2S(=O)(=O)c1ccccc1F,6.1,-17.5[16.7 µM],/,/,/,/
Cc1cc(Br)cn2c(CC(=O)N3CCCCC3)c(-c3ccc(F)cc3)nc12,54.3*,19.9,/,/,/,/
N=C1c2ccccc2CN1c1ccc(F)c([N+](=O)[O-])c1,67.0*,-2.3,0.2,0.6,-4.8,-0.6
CC12CC[C@H]3[C@@H](CCC4(O)C[C@H](O)CCC34/C=N/NC(=O)c3ccccc3Cl)C1(O)CCC2C1=CC(=O)OC1 (stereo partly drawn),3.1,-17.3,-1.0,0.8,2.3,0.3
ClCCN1CCN(c2ccnc3cc(Cl)ccc23)CC1,21.8,-17.5,86.2*,3.0,-5.3,1.7
CC1OC(OC2C(O)CC(OC3C(O)CC(OC4CCC5(C)C(CCC6C5CCC5(C)C(C7=CC(=O)OC7)C(O)CC65O)C4)OC3C)OC2C)CC(O)C1O (stereo not drawn),3.9,63.4*,/,-1.2,/,/
CCc1cc2c(s1)NC(=O)CN=C2c1cccs1,/,-56.4,75.9*,-1.0,0.3,-0.3
CS(=O)(=O)N1CC2NC(C1)C2c1ccc(Br)cc1 (stereo not drawn),5.4,/,/,/,/,/
COc1ccc(-c2[nH]ncc2CNC(C)Cc2ccsc2)c(F)c1 (stereo not drawn),2.9,43.7,0.0,-0.9,-2.4,-0.2
C[C@@H]1O[C@@H](O[C@H]2C[C@@H](O)[C@]3(CO)[C@H]4[C@H](O)C[C@]5(C)[C@@H](C6=CC(=O)OC6)CC[C@]5(O)[C@@H]4CC[C@]3(O)C2)[C@H](O)[C@H](O)[C@H]1O,/,/,0.4,0.5,2.0,-0.6
O=C(CSC1c2ccccc2-c2ccccc21)N/N=C/c1ccccc1O,/,61.3*,1.6,1.6,1.3,-0.6
CN(C)CC#Cc1ccc([C@@H]2[C@H](CO)N3CCCCN(C(=O)Cc4ccccn4)C[C@@H]23)cc1,1.7,/,/,/,/,/
O=C1CN=C(c2ccccc2)c2ccccc2N1,-0.7,7.8,9.5,3.8,-1.4,0.0
CC(=O)N1[C@@H]2Cn3c(ccc(-c4cccc(C(=O)N(C)C)c4)c3=O)[C@H]1[C@@H](C(=O)O)[C@@H]2CO,13.6,/,/,/,/,/
C[C@]12CC[C@H]3[C@@H](CC[C@]4(O)C[C@@H](O)CC[C@]34C=O)[C@@]1(O)CC[C@@H]2C1=CC(=O)OC1,-0.2,-38.9,0.1,-1.9,/,1.0
CC12CCC3C(CCC4(O)CC(O)CCC34C=O)C1(O)CCC2C1=CC(=O)OC1 (stereo not drawn),3.5,-0.9,/,0.4,/,/
Fc1ccc(C(OCCN2CCN(CCCc3ccccc3)CC2)c2ccc(F)cc2)cc1,/,71.2*,-3.6,0.0,4.9,-1.7
Cn1nc(-c2ccc(OCC(=O)N3CCN(Cc4ccccc4)CC3)cc2)c2ccccc2c1=O,/,71.3*,0.0,-0.4,3.2,0.7
CCCCCCN1CCN(c2ccc(Cl)cc2)CC1,-13.6,10.4,2.2,0.4,2.4,-0.3
CC(=O)O[C@@H]1CC[C@]2(C)C3CC[C@@]4(C)C(C[C@@H](O)[C@@H]4O)C3[C@@H](OC(C)=O)C[C@H]2C1 (stereo partly drawn),/,7.4,-0.5,0.3,/,-1.1
O=C(Cc1ccccn1)N1CCCCN2[C@H](C1)[C@@H](c1ccc(C#Cc3ccccc3)cc1)[C@@H]2CO,16.0,/,/,/,/,/
CC(=O)OC1CC2(O)C3CCC4CC(O)CCC4(C)C3CCC2(C)C1C1=CC(=O)OC1 (stereo not drawn),-1.1,102.2*,/,0.0,/,/
SMILES,INS-1E GSIS act,Env fusion inh,GSK3A inh,CDK5 p35 inh,GSK3B inh,STK33 inh
CC12CCC3C(CCC4(O)CC(O)CCC34C=NO)C1(O)CCC2C1=COC(=O)C1 (stereo not drawn),/,105.1*,/,-0.9,/,/
COC(=O)C1=C(c2ccc(OC(F)(F)F)cc2)C[C@@H]2CC[C@H]1N2C(=O)N1CCCC1,/,58.3*,-2.6,-1.0,/,-1.4
CC(Cc1ccsc1)NCc1cn[nH]c1-c1ccc(F)cc1F (stereo not drawn),11.2,63.1*,27.4,-0.5,-17.6,-1.5
N#Cc1cccc(-c2ccc([C@H]3[C@H](CO)N4CCCCN(C(=O)Cc5ccncc5)C[C@@H]34)cc2)c1,9.2,/,/,/,/,/
O=C(Cc1c(-c2ccccc2)nc2ccc(Br)cn12)N1CCCC1,2.5,-8.1,/,/,/,/
CN(CC1COc2ccccc2O1)c1nc(-c2cccnc2)nc2ccccc12 (stereo not drawn),-29.5,64.6*,3.0,0.6,6.4,-0.8
CC(=O)OC1CC(OC2C(O)CC(OC3C(O)CC(OC4CCC5(C)C(CCC6C5CCC5(C)C(C7=CC(=O)OC7)C(O)CC65O)C4)OC3C)OC2C)OC(C)C1OC1OC(CO)C(O)C(O)C1O (stereo not drawn),-1.3,85.5*,/,0.8,/,/
Cn1cccc1CN1CCN(C(=O)COc2ccccc2)CC1,/,/,-7.0,0.4,-0.3,1.0
CCCCN=C[C@]12CCC(O)CC1(O)CCC1[C@@H]2CC[C@]2(C)[C@H](C3C=CC(=O)O3)CCC12O (stereo partly drawn),1.6,81.8*,-0.5,-3.3,0.8,-1.3
O=C1Nc2ccccc2/C1=C/c1cnc[nH]1,39.9,/,79.1*,101.5*,-23.3,37.0*
CCCNC(=O)N1[C@@H]2c3ccc(-c4ccccc4OC)c(=O)n3C[C@H]1[C@H](CO)[C@H]2C(=O)O,7.2,/,/,/,/,/
C[C@]12CCC3C(CCC4=CC(O)CC[C@@]43/C=N/O)C1(O)CCC2C1=CC(=O)OC1 (stereo partly drawn),-2.6,93.0*,-2.1,-1.0,0.7,-1.0
CC1(CCO)CC(C)(CCc2ccccc2)OO1 (stereo not drawn),/,-22.0[16.7 µM],/,/,/,/
O=c1cccc2n1CC1CC2CN(c2nc(N3CCCCC3)nc(N3CCCCC3)n2)C1 (stereo not drawn),-23.1,82.5*,0.8,1.0,0.9,-0.2
